# Assay results published in ChEMBL document CHEMBL4680176, “Identification of DOT1L inhibitors by structure-based virtual screening adapted from a nucleoside-focused library” (Eur J Med Chem, 2020).
# Active and inactive are the calls of the source. The calls are words filed in the database; no cut-off is given here.
# Assays:
# [1] = target: T1, Histone H3 methyltransferase DOT1 variant d (Mus musculus) (UniProt Q679P4); test: Inhibition of DOT1L in mouse bone marrow cell transformed with MLL-AF9 cells assessed as reduction in H3K79 methylation measured after 6 days by Western blot analysis; assay type: cell-based; conditions: time 6.0 day
# T1 sequence (whole entry): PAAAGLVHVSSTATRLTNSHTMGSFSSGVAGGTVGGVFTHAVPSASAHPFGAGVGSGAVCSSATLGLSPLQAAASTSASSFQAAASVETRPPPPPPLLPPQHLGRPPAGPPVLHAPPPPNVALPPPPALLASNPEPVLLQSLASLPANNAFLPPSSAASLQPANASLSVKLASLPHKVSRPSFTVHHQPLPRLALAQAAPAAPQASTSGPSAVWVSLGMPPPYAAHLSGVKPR
# Bone marrow cell [2] = test: Antiproliferative activity against mouse bone marrow cell transformed with MLL-AF9 assessed as reduction in cell growth measured after 6 days by hemocytometry; assay type: functional, cell-based; conditions: 144 h
# [3] = Aqueous solubility of compound; assay type: physicochemical
# Bone marrow cell [4] = test: Antiproliferative activity against mouse bone marrow cell transformed with E2A-HLF assessed as reduction in cell growth at 1 to 30 uM measured after 15 days by hemocytometry; assay type: functional, cell-based; conditions: dose 1-30 µM, time 15.0 day
# [5] = target: T1, Histone H3 methyltransferase DOT1 variant d (Mus musculus); test: Inhibition of DOT1L in mouse bone marrow cell transformed with MLL-AF9 cells assessed as reduction in […] methylation at 1 to 30 uM measured after 6 days by Western blot analysis; assay type: cell-based; conditions: dose 1-30 µM, time 6.0 day
# [6] = target: T1, Histone H3 methyltransferase DOT1 variant d (Mus musculus); test: Inhibition of DOT1L in mouse bone marrow cell transformed with MLL-AF9 cells assessed as reduction in H3K79 methylation measured after 9 days by Western blot analysis; assay type: cell-based; conditions: dose 1-30 µM, time 9.0 day
# Bone marrow cell [7] = test: Induction of cell differentiation in mouse bone marrow cells transformed with MLL-AF9 assessed as change in morphology incubated for 6 days by Wright-Giemsa staining based inverted microscopy; assay type: functional; conditions: dose 1-30 µM, time 6.0 day
# Outline: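 Cells taken on day 6 of the proliferation culture (MLL-AF9 murine line, IMDM + 15% FBS + IL-3, re-dosed at each split, 0.3% DMSO). Cytospun onto slides, Wright-Giemsa stained, and imaged under bright field on an inverted microscope to assess morphology.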
# [8] = target: Histone-lysine N-methyltransferase, H3 lysine-79 specific (Homo sapiens, UniProt Q8TEK3); test: Binding affinity to recombinant human N-terminal GST-tagged DOT1L (1 to 420 residues) expressed in Escherichia coli BL21 (DE3) assessed as increase in melting temperature incubated for 1 min by 1,8-ANS probe based thermal shift assay
# Chain of Histone-lysine N-methyltransferase, H3 lysine-79 specific (Q8TEK3 whole entry, looked up, the tested form may be a part): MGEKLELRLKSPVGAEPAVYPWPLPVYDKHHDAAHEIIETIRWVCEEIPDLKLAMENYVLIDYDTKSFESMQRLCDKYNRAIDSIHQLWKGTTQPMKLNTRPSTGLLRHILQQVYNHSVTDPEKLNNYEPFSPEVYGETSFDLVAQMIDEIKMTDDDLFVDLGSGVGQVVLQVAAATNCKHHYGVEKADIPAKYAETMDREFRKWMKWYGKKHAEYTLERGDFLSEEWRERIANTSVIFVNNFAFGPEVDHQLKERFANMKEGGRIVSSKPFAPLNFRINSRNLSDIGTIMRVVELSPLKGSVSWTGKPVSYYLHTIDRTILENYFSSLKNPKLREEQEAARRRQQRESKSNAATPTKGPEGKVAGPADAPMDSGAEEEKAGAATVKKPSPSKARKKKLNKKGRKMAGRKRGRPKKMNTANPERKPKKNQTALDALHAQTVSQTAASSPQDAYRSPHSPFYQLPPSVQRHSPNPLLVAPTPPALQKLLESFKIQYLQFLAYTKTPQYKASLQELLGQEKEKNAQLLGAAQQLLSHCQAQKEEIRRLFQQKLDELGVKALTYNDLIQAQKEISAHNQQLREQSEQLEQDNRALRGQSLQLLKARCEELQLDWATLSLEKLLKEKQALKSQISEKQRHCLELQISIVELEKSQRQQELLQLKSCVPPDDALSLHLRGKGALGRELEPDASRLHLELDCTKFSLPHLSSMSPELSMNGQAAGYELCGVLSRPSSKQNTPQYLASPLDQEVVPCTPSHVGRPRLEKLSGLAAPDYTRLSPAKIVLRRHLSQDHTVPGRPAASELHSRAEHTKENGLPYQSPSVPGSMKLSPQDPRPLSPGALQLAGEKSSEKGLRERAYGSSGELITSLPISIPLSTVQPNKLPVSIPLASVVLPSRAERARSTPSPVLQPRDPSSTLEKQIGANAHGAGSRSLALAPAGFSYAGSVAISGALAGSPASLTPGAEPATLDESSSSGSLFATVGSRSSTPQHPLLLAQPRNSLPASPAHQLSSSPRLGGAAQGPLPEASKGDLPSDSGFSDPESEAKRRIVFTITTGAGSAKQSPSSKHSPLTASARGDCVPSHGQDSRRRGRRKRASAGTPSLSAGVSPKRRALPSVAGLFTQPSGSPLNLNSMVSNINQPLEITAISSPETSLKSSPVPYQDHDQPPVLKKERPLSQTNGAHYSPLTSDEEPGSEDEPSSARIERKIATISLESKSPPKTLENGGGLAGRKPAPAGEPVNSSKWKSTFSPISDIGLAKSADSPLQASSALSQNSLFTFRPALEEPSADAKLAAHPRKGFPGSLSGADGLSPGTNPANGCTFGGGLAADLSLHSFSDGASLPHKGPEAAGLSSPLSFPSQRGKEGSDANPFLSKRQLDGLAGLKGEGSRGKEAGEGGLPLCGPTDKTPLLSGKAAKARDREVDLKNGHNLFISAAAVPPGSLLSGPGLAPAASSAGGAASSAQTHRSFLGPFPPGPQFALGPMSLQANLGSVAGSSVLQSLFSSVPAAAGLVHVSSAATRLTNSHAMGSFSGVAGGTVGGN
# [9] = target: Protein arginine N-methyltransferase 8 (Homo sapiens, UniProt Q9NR22); test: Inhibition of recombinant human PRMT8 using histone H4 as substrate by hotspot assay
# Chain of Protein arginine N-methyltransferase 8 (Q9NR22 whole entry): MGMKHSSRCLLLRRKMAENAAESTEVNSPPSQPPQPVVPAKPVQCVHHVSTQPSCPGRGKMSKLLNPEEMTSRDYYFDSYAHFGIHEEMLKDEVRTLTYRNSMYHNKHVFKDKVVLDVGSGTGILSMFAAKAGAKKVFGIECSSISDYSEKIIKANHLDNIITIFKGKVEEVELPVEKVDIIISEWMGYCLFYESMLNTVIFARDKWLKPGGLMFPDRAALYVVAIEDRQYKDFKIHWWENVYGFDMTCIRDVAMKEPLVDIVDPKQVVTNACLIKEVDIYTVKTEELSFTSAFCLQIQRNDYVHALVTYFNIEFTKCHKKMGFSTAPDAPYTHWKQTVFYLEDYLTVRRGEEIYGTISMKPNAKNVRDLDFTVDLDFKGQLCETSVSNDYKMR
# [10] = target: T1, Histone H3 methyltransferase DOT1 variant d (Mus musculus); test: Inhibition of DOT1L in mouse bone marrow cell transformed with MLL-AF9 cells assessed as reduction in H3K4me3 methylation at 1 to 30 uM measured after 6 days by Western blot analysis; assay type: cell-based; conditions: dose 1-30 µM, time 6.0 day
# [11] = target: T1, Histone H3 methyltransferase DOT1 variant d (Mus musculus); test: Inhibition of DOT1L in mouse bone marrow cell transformed with MLL-AF9 cells assessed as reduction in H3K79 methylation at 30 uM measured after 9 days by Western blot analysis relative to control; assay type: cell-based; conditions: time 9.0 day
smiles,measurement,setting,value
CC(C)(C)c1ccc(NC(=O)c2ncn(CC(=O)NCCn3ccc4c(N)ncnc43)n2)cc1,inhibition,[1],Dose-dependent effect
same,IC50,Bone marrow cell [2],8.8 µM
same,solubility,[3],687 µM
same,inhibition,Bone marrow cell [4],inactive
same,inhibition,[5],inactive
same,inhibition,[6],Dose-dependent effect
same,Activity,Bone marrow cell [7],Dose-dependent effect
same,Activity,[8],Dose-dependent effect
same,IC50,[9],> 250 µM
same,inhibition,[10],inactive
same,inhibition,[11],100%
